# From ChEMBL document CHEMBL1156340 (J Med Chem, 2010)
# Legend:
# [1] = Half life in cynomolgus monkey at 1 mg/kg, iv; assay type: ADME, organism-based, Macaca fascicularis; design: dose 1 mg/kg, route intravenous; conditions: in vivo
# Method in brief: (§1)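 Single-dose pharmacokinetics in each species by oral and intravenous routes; the rat intravenous arm was given intra-arterially. n ≥ 3 per study. Mouse exposure is reported as AUC0-8h.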
# [2] = AUC in cynomolgus monkey at 2 mg/kg, po; assay type: ADME, organism-based, Macaca fascicularis; design: dose 2 mg/kg, route oral; conditions: plasma
# Method in brief: (§2)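 Single-dose pharmacokinetic study with at least 3 animals per study; the ia route is intra-arterial administration.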
# [3] = Volume of distribution at steady state in dog at 1 mg/kg, iv; assay type: ADME, organism-based, Canis lupus familiaris; design: dose 1 mg/kg, route intravenous; conditions: in vivo, read-out: Vdss
# Method in brief: (§3)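 Single-dose plasma pharmacokinetics with at least 3 animals per study. Tmax comes from oral dosing, and clearance and Vss from the parenteral arm. In rat that arm was given intra-arterially; in mouse, dog and monkey it was intravenous. Bioavailability is absolute, comparing the oral and parenteral arms.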
# [4] = Volume of distribution at steady state in Sprague-Dawley rat at 5 mg/kg, ia; assay type: ADME, organism-based; design: dose 5 mg/kg, route intra-arterial; conditions: in vivo, read-out: Vdss; method in brief: as §3
# [5] = Oral bioavailability in dog at 2 mg/kg, po; assay type: ADME, organism-based, Canis lupus familiaris; conditions: in vivo; method in brief: as §3
# [6] = Half life in Sprague-Dawley rat at 5 mg/kg, ia; assay type: ADME, organism-based; design: dose 5 mg/kg, route intra-arterial; conditions: in vivo; method in brief: as §1
# [7] = Metabolic stability in mouse liver microsomes assessed as glutathione conjugate at 30 uM in presence of glutathione; assay type: ADME, Microsome
# Method in brief: (§4)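 Liver microsomes (mouse, rat or human) were fortified with 5 mM glutathione and incubated with 30 μM compound, then screened for glutathione conjugates.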
# [8] = Volume of distribution at steady state in cynomolgus monkey at 1 mg/kg, iv; assay type: ADME, organism-based, Macaca fascicularis; design: dose 1 mg/kg, route intravenous; conditions: in vivo, read-out: Vdss; method in brief: as §3
# [9] = AUC in cynomolgus monkey at 1 mg/kg, iv; assay type: ADME, organism-based, Macaca fascicularis; design: dose 1 mg/kg, route intravenous; conditions: plasma; method in brief: as §2
# [10] = tested on: Liver microsomes; experiment: Metabolic stability in human liver microsomes assessed as glutathione conjugate at 30 uM in presence of glutathione; assay type: ADME, Microsome; method in brief: as §4
# [11] = Oral bioavailability in Sprague-Dawley rat at 10 mg/kg; assay type: ADME, organism-based; conditions: in vivo; method in brief: as §3
# [12] = AUC (0 to 8 h) in BALB/c mouse at 6 mg/kg, iv; conditions: plasma
# [13] = Cmax in cynomolgus monkey at 2 mg/kg, po; assay type: ADME, organism-based, Macaca fascicularis; design: dose 2 mg/kg, route oral; conditions: in vivo; method in brief: as §1
# [14] = Tmax in Sprague-Dawley rat at 10 mg/kg, po; assay type: ADME, organism-based; design: dose 10 mg/kg, route oral; conditions: in vivo; method in brief: as §3
# [15] = AUC in Sprague-Dawley rat at 10 mg/kg, po; assay type: ADME, organism-based; design: dose 10 mg/kg, route oral; conditions: plasma; method in brief: as §2
# [16] = Plasma clearance in Sprague-Dawley rat at 5 mg/kg, ia; assay type: ADME, organism-based; design: dose 5 mg/kg, route intra-arterial; method in brief: as §3
# [17] = Cmax in dog at 2 mg/kg, po; assay type: ADME, organism-based, Canis lupus familiaris; design: dose 2 mg/kg, route oral; conditions: in vivo; method in brief: as §1
# [18] = Oral bioavailability in cynomolgus monkey at 2 mg/kg, po; assay type: ADME, organism-based, Macaca fascicularis; conditions: in vivo; method in brief: as §3
# [19] = AUC (0 to 8 h) in BALB/c mouse at 12 mg/kg, po; conditions: plasma
# [20] = Half life in BALB/c mouse at 6 mg/kg, iv; assay type: ADME, organism-based; design: dose 6 mg/kg, route intravenous; conditions: in vivo; method in brief: as §1
# [21] = Half life in dog at 1 mg/kg, iv; assay type: ADME, organism-based, Canis lupus familiaris; design: dose 1 mg/kg, route intravenous; conditions: in vivo; method in brief: as §1
# [22] = Plasma clearance in cynomolgus monkey at 1 mg/kg, iv; assay type: ADME, organism-based, Macaca fascicularis; design: dose 1 mg/kg, route intravenous; method in brief: as §3
# [23] = Tmax in BALB/c mouse at 12 mg/kg, po; assay type: ADME, organism-based; design: dose 12 mg/kg, route oral; conditions: in vivo; method in brief: as §3
# [24] = AUC in Sprague-Dawley rat at 5 mg/kg, ia; assay type: ADME, organism-based; design: dose 5 mg/kg, route intra-arterial; conditions: plasma; method in brief: as §2
# [25] = Tmax in cynomolgus monkey at 2 mg/kg, po; assay type: ADME, organism-based, Macaca fascicularis; design: dose 2 mg/kg, route oral; conditions: in vivo; method in brief: as §3
# [26] = Crystalline aqueous solubility at pH 6.5; assay type: physicochemical; conditions: aqueous solution
# [27] = Oral bioavailability in BALB/c mouse at 12 mg/kg; assay type: ADME, organism-based; conditions: in vivo; method in brief: as §1
# [28] = Cmax in BALB/c mouse at 12 mg/kg, po; assay type: ADME, organism-based; design: dose 12 mg/kg, route oral; conditions: in vivo; method in brief: as §1
# [29] = Volume of distribution at steady state in BALB/c mouse at 6 mg/kg, iv; assay type: ADME, organism-based; design: dose 6 mg/kg, route intravenous; conditions: in vivo, read-out: Vdss; method in brief: as §3
# [30] = Crystalline aqueous solubility at pH 7.9; assay type: physicochemical; conditions: aqueous solution
# [31] = Plasma clearance in dog at 1 mg/kg, iv; assay type: ADME, organism-based, Canis lupus familiaris; design: dose 1 mg/kg, route intravenous; method in brief: as §3
# [32] = tested on: Liver microsomes; experiment: Metabolic stability in rat liver microsomes assessed as glutathione conjugate at 30 uM in presence of glutathione; assay type: ADME, Microsome; method in brief: as §4
# [33] = AUC in dog at 2 mg/kg, po; assay type: ADME, organism-based, Canis lupus familiaris; design: dose 2 mg/kg, route oral; conditions: plasma; method in brief: as §2
# [34] = Tmax in dog at 2 mg/kg, po; assay type: ADME, organism-based, Canis lupus familiaris; design: dose 2 mg/kg, route oral; conditions: in vivo; method in brief: as §3
# [35] = AUC in dog at 1 mg/kg, iv; assay type: ADME, organism-based, Canis lupus familiaris; design: dose 1 mg/kg, route intravenous; conditions: plasma; method in brief: as §2
# [36] = Plasma clearance in BALB/c mouse at 6 mg/kg, iv; assay type: ADME, organism-based; design: dose 6 mg/kg, route intravenous; method in brief: as §3
# [37] = Cmax in Sprague-Dawley rat at 10 mg/kg, po; assay type: ADME, organism-based; design: dose 10 mg/kg, route oral; conditions: in vivo; method in brief: as §1
structure (smiles),measurement,setting,value
COC(=O)N(CC(=O)O)Cc1cccc(OCc2nc(-c3ccc(Cl)cc3)oc2C)c1,half-life,[1],11.9 h
same,AUC,[2],8.5 µM·h
same,Vd,[3],1.8 L/kg
same,Vd,[4],0.7 L/kg
same,bioavailability,[5],58%
same,half-life,[6],3.2 h
same,Stability,[7],Stable
same,Vd,[8],3.5 L/kg
same,AUC,[9],5.8 µM·h
same,Stability,[10],Stable
same,bioavailability,[11],91%
same,AUC(0-8h),[12],19.3 µM·h
same,Cmax,[13],1.9 µM
same,Tmax,[14],0.4 h
same,AUC,[15],88 µM·h
same,clearance,[16],4.3 mL/min/kg
same,Cmax,[17],1 µM
same,bioavailability,[18],75%
same,AUC(0-8h),[19],33.9 µM·h
same,half-life,[20],3 h
same,half-life,[21],7.9 h
same,clearance,[22],8.9 mL/min/kg
same,Tmax,[23],0.25 h
same,AUC,[24],48 µM·h
same,Tmax,[25],0.8 h
same,solubility thermodynamic,[26],280 µg/mL
same,bioavailability,[27],88%
same,Cmax,[28],23.8 µM
same,Vd,[29],1.3 L/kg
same,solubility thermodynamic,[30],> 4000 µg/mL
same,clearance,[31],9.5 mL/min/kg
same,Stability,[32],Stable
same,AUC,[33],4.5 µM·h
same,Tmax,[34],0.9 h
same,AUC,[35],3.9 µM·h
same,clearance,[36],10.8 mL/min/kg
same,Cmax,[37],43 µM
